Results on 40 compounds are retold here after PubChem BioAssay.

The structures appear in SMILES notation. Active and inactive are the calls of the source.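 How the source made its calls, unless noted: active means mean duplicate potentiation above the buffer control mean plus 5 SD of buffer wells; inactive means the rest.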

Chain of Potassium voltage-gated channel subfamily KQT member 1 (Homo sapiens) (P51787 whole entry, looked up): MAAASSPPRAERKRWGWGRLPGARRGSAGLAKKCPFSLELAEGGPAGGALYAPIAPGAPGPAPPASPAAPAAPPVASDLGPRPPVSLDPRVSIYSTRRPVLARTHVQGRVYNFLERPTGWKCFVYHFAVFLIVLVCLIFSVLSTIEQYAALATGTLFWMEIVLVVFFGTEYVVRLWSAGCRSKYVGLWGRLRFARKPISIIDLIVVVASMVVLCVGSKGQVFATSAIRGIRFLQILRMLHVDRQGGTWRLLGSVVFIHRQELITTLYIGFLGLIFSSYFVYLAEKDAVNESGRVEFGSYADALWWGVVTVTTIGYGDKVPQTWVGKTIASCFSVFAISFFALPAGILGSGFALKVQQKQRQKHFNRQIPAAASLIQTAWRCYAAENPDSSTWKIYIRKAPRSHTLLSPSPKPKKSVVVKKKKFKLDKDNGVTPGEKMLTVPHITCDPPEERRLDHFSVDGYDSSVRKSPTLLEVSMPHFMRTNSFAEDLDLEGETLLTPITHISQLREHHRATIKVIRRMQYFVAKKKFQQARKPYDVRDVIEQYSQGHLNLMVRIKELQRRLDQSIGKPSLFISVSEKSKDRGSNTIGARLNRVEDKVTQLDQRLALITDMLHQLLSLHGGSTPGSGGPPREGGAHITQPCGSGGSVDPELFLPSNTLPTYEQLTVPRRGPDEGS

In one experiment the target is Potassium voltage-gated channel subfamily KQT member 2 (Rattus norvegicus) (UniProt O88943). Put plainly: rat KCNQ2 channel potentiation, selectivity assay for KCNQ1 potentiator project, KCNQ2-CHO-K1 cells (AID 493009).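 Further: assay conditions were tuned for KCNQ1 rather than KCNQ2 modulators; signal is max minus min fluorescence divided by baseline after thallium stimulus.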 As to conditions: FluxOR thallium flux fluorescence, at 10 µM; stronger effect = higher value, scaled: buffer 0, activator control 100.
Chain of Potassium voltage-gated channel subfamily KQT member 2 (Rattus norvegicus) (O88943 whole entry, looked up): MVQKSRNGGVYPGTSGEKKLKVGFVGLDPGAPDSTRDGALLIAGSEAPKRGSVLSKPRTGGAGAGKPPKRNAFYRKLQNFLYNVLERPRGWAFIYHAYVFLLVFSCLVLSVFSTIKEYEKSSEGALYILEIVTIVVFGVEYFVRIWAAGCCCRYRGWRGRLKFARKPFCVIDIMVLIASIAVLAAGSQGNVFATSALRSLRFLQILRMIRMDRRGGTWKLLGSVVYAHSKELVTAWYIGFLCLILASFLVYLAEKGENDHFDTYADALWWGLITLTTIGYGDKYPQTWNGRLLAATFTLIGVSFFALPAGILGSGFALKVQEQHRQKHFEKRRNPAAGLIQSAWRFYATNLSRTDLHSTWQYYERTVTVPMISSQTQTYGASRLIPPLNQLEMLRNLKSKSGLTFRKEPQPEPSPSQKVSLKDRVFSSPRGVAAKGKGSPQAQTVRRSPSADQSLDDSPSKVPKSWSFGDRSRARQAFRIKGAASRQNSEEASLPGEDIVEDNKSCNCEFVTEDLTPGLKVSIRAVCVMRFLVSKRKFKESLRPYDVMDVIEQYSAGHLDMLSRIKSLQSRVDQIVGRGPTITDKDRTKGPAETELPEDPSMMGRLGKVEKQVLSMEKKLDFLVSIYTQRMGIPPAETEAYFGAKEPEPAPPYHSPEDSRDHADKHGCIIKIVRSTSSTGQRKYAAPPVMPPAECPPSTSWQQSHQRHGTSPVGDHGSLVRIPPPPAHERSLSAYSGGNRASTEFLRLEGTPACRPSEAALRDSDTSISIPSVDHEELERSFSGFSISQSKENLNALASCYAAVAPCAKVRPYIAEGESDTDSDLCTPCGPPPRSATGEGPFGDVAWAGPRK
As for `COCCn1c(=S)[nH]c2sc3c(c2c1=O)CCC(C)C3` (stereo not given), the potentiation was 514% (active).
In the case of `Cc1ccc(C)c(NC(=S)NC(=O)c2cncc(Br)c2)c1`, the outcome was inactive.
With `CCOC(=O)C1CCN(C(=O)c2c(C)oc3c2C(=O)c2ccccc2C3=O)CC1`, the outcome was inactive.
Same read-out and setting: next, `O=C(NC(=S)Nc1ccccc1N1CCCCC1)c1ccc(F)cc1Cl`: “inactive”.
Same read-out and setting: next, `COc1ccc(C2c3ccc4ccccc4c3Oc3ncn(CCCO)c(=N)c32)cc1` (stereo not given): “inactive”; `O=S(=O)(NCCOc1ccccc1)c1ccc2ccccc2c1`: “inactive”.
In the case of `Oc1[nH]c2ccc(Br)cc2c1N=NC(=S)NCC1CCCO1` (stereo not given), the potentiation is 204% (active).
For `CNc1ccccc1C(=O)OC(C)C(=O)Nc1ccc(Cl)cn1` (stereo not given), the result was inactive.
On the same count and under the same terms, for `O=C(NCCCn1ccnc1)c1cc(C2CC2)on1` the value was “inactive”.
In the case of `Fc1cccc2sc(Nc3nnc(-c4ccco4)o3)nc12`, the potentiation is 381% (active).
Take `Cc1ccc(-n2cnnn2)c2cccnc12`: the result was inactive.
Turning to `CC1(C)Cc2c(sc3[nH]c(=S)n(Cc4ccccc4)c(=O)c23)CO1`, the potentiation is 198% (active).
Regarding `O=C(/C=C/c1ccc(Br)cc1)NC(=S)Nc1ccc(S(=O)(=O)Nc2nccs2)cc1`, the result was inactive.
For the compound `Cc1cccc(NC(=S)NNC(=O)c2cc3c(s2)CCC(C)C3)c1C` (stereo not given), the potentiation is 264% (active).
For the compound `O=C(NC(=S)Nc1ccccc1N1CCOCC1)c1cccc([N+](=O)[O-])c1`, the result was inactive.
For the compound `CN1c2ccccc2C(O)=C(C(=S)Nc2ccc(Cl)cc2)S1(=O)=O`, the potentiation was 146% (active).
`NC(=O)c1ccccc1NC(=O)N1CCOCC1`: the result was inactive.
Turning to `CCN(CC)CC(=O)Nc1ccc2c(c1)Nc1ccccc1CC2`, the potentiation is 217% (active).
On the same count and under the same terms, next, `S=C(N/N=C/c1ccccc1Cl)Nc1cccc(Cl)c1Cl`: 173% (active).
`Cc1cccc(-c2n[nH]c(=S)n2/N=C/c2cccs2)c1`: the potentiation was 149% (active).
In the case of `Cc1onc(-c2ccccc2Cl)c1C(=O)Nc1ccccc1O`, the result was inactive.
As to `O=C(COC(=O)c1cc(NS(=O)(=O)c2cccs2)ccc1O)Nc1cc(Cl)ccc1Cl`, the outcome was inactive.
Consider `CCc1ccc(NC(=O)CSc2nc3ccsc3c(=O)n2CCC(=O)O)cc1`, for which the potentiation was 172% (active).
Turning to `COc1ccc(OC)c(-c2cc(C(=O)N3CCN(c4ccccc4)CC3)no2)c1`, the result was inactive.
Take `COC(=O)c1cccnc1NC(=S)NC1CCCCC1`: the potentiation is 233% (active).
In the case of `COc1cccc(-c2cn(-c3cccc(C(F)(F)F)c3)c(=S)[nH]2)c1`, the result was inactive.
`S=c1nn[nH]n1C12CC3CC(CC(C3)C1)C2`: the potentiation is 210% (active).
On to `CCC(C)c1ccccc1OCCCNC1CCCC1` (stereo not given), for which the result was inactive.
As to `Cc1ccc(-c2n[nH]c(=S)nc2-c2ccc(C)cc2)cc1`, the potentiation was 159% (active).
`Fc1ccc(SCCc2ccncc2)cc1`: the result was inactive.
For `CCc1nnc(NC(=O)c2ccc(S(=O)(=O)N(CC)Cc3ccccc3)cc2)o1`, the potentiation is 270% (active).
Consider `O=C(COc1ccccc1F)Nc1ccc(S(=O)(=O)NCc2ccco2)cc1`, for which the outcome was inactive.
`C=CCn1c(SCC(N)=O)nc2scc(-c3ccc(C)o3)c2c1=O`: the potentiation is 230% (active).
For `CN=C1c2cc3cc(OC)ccc3n2CCN1Cc1ccccc1`, the result was inactive.
Take `O=C(NC(=S)NCCC1=CCCCC1)c1ccco1`: the potentiation was 315% (active).
On to `S=c1nc[nH]c2c1cnn2-c1ccccc1`, for which the potentiation is 222% (active).
On to `O=C(NN1C(=O)C2C(c3ccccc3)C=CC(c3ccccc3)C2C1=O)c1ccncc1` (stereo not given), for which the potentiation is 152% (active).
Regarding `CC(C)c1nc2oc3c(NCC4CCCO4)ncnc3c2c2c1COC(C)(C)C2` (stereo not given), the result was inactive.
As for `COc1ccccc1NC(=O)C(=O)NNC(=O)c1ccco1`, the potentiation was 210% (active).
As for `O=P(CCCCCCCCCP(=O)(c1ccccc1)c1ccccc1)(c1ccccc1)c1ccccc1`, the potentiation is 327% (active).

A further experiment concerns the target Potassium voltage-gated channel subfamily KQT member 1 (Homo sapiens) (UniProt P51787). Put plainly: KCNQ1 channel current potentiators, confirmation, orthogonal assay for KCNQ1 potentiator project, IonWorks patch clamp, KCNQ1-CHO cells (AID 493184;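 active means current rise at least 3 SD above the untreated control mean in each of two repeat wells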). As to conditions: automated patch clamp current, at 10 µM; stronger effect = higher value. In a few lines: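 Assay system – CHO cells carrying KCNQ1 · Medium – pH 7.4 external bath · Probe or stimulus – depolarizing pulse to +40 mV from -90 mV · Compound dosing – one dose, 10 µM final · Measured by – automated perforated-patch electrophysiology · Measure – % potentiation of steady-state current relative to pre-compound · Repeats – two replicates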
As for `COCCn1c(=S)[nH]c2sc3c(c2c1=O)CCC(C)C3` (stereo not given), the result was inactive.
For the compound `Cc1ccc(C)c(NC(=S)NC(=O)c2cncc(Br)c2)c1`, the result was inactive.
For `CCOC(=O)C1CCN(C(=O)c2c(C)oc3c2C(=O)c2ccccc2C3=O)CC1`, the result was inactive.
The same measure, in the same setting: for `O=C(NC(=S)Nc1ccccc1N1CCCCC1)c1ccc(F)cc1Cl` the value was “inactive”; for `COc1ccc(C2c3ccc4ccccc4c3Oc3ncn(CCCO)c(=N)c32)cc1` (stereo not given), “inactive”; for `O=S(=O)(NCCOc1ccccc1)c1ccc2ccccc2c1`, “inactive”.
For the compound `Oc1[nH]c2ccc(Br)cc2c1N=NC(=S)NCC1CCCO1` (stereo not given), the result was inactive.
As for `CNc1ccccc1C(=O)OC(C)C(=O)Nc1ccc(Cl)cn1` (stereo not given), the outcome was inactive.
Consider `O=C(NCCCn1ccnc1)c1cc(C2CC2)on1`, for which the result was inactive.
On to `Fc1cccc2sc(Nc3nnc(-c4ccco4)o3)nc12`, for which the outcome was inactive.
For the compound `Cc1ccc(-n2cnnn2)c2cccnc12`, the outcome was inactive.
`CC1(C)Cc2c(sc3[nH]c(=S)n(Cc4ccccc4)c(=O)c23)CO1`: the outcome was inactive.
Consider `O=C(/C=C/c1ccc(Br)cc1)NC(=S)Nc1ccc(S(=O)(=O)Nc2nccs2)cc1`, for which the result was inactive.
Same read-out and setting: for `Cc1cccc(NC(=S)NNC(=O)c2cc3c(s2)CCC(C)C3)c1C` (stereo not given) the value was “inactive”; for `O=C(NC(=S)Nc1ccccc1N1CCOCC1)c1cccc([N+](=O)[O-])c1`, “inactive”.
As for `CN1c2ccccc2C(O)=C(C(=S)Nc2ccc(Cl)cc2)S1(=O)=O`, the outcome was inactive.
As to `NC(=O)c1ccccc1NC(=O)N1CCOCC1`, the outcome was inactive.
On to `CCN(CC)CC(=O)Nc1ccc2c(c1)Nc1ccccc1CC2`, for which the result was inactive.
In the case of `S=C(N/N=C/c1ccccc1Cl)Nc1cccc(Cl)c1Cl`, the outcome was inactive.
On to `Cc1cccc(-c2n[nH]c(=S)n2/N=C/c2cccs2)c1`, for which the outcome was inactive.
For `Cc1onc(-c2ccccc2Cl)c1C(=O)Nc1ccccc1O`, the result was inactive.
Take `O=C(COC(=O)c1cc(NS(=O)(=O)c2cccs2)ccc1O)Nc1cc(Cl)ccc1Cl`: the result was inactive.
Take `CCc1ccc(NC(=O)CSc2nc3ccsc3c(=O)n2CCC(=O)O)cc1`: the outcome was inactive.
With `COc1ccc(OC)c(-c2cc(C(=O)N3CCN(c4ccccc4)CC3)no2)c1`, the result was inactive.
Regarding `COC(=O)c1cccnc1NC(=S)NC1CCCCC1`, the result was inactive.
As for `COc1cccc(-c2cn(-c3cccc(C(F)(F)F)c3)c(=S)[nH]2)c1`, the outcome was inactive.
The same measure, in the same setting: for `S=c1nn[nH]n1C12CC3CC(CC(C3)C1)C2` the value was “inactive”.
For the compound `CCC(C)c1ccccc1OCCCNC1CCCC1` (stereo not given), the outcome was inactive.
Regarding `Cc1ccc(-c2n[nH]c(=S)nc2-c2ccc(C)cc2)cc1`, the outcome was inactive.
On the same count and under the same terms, next, `Fc1ccc(SCCc2ccncc2)cc1`: “inactive”; `CCc1nnc(NC(=O)c2ccc(S(=O)(=O)N(CC)Cc3ccccc3)cc2)o1`: “inactive”.
Take `O=C(COc1ccccc1F)Nc1ccc(S(=O)(=O)NCc2ccco2)cc1`: the outcome was inactive.
In the case of `C=CCn1c(SCC(N)=O)nc2scc(-c3ccc(C)o3)c2c1=O`, the outcome was inactive.
As for `CN=C1c2cc3cc(OC)ccc3n2CCN1Cc1ccccc1`, the outcome was inactive.
Take `O=C(NC(=S)NCCC1=CCCCC1)c1ccco1`: the outcome was inactive.
`S=c1nc[nH]c2c1cnn2-c1ccccc1`: the result was inactive.
With `O=C(NN1C(=O)C2C(c3ccccc3)C=CC(c3ccccc3)C2C1=O)c1ccncc1` (stereo not given), the outcome was inactive.
`CC(C)c1nc2oc3c(NCC4CCCO4)ncnc3c2c2c1COC(C)(C)C2` (stereo not given): the outcome was inactive.
Turning to `COc1ccccc1NC(=O)C(=O)NNC(=O)c1ccco1`, the outcome was inactive.
In the case of `O=P(CCCCCCCCCP(=O)(c1ccccc1)c1ccccc1)(c1ccccc1)c1ccccc1`, the result was inactive.
